15 molecules from ChEMBL document CHEMBL1158180, “Synthesis and antimicrobial activity of some new heterocycles incorporating antipyrine moiety” (2008) can be followed below.

Common to all, as to details: read-out: IZ
For assay [1], the system named is Botrytis fabae. In words: Antimicrobial activity Botrytis fabae at 0.15 mg/mL after 72 hrs by agar diffusion technique.
Assay [2] concerns Bacillus thuringiensis. In words: Antimicrobial activity Bacillus thuringiensis at 0.15 mg/mL after 24 hrs by agar diffusion technique. It is filed as functional. The essentials: (§1)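 Agar diffusion on nutrient agar. Test solutions were 0.15 mg/mL in DMSO, and DMSO alone was the blank. Plates were seeded with the bacterial culture and incubated 24 h at 30 °C. The read-out was the diameter of the inhibition zone in mm.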

Assay [3] relates to Klebsiella pneumoniae. The assay can be described thus: Antimicrobial activity Klebsiella pneumoniae at 0.15 mg/mL after 24 hrs by agar diffusion technique. It is filed as functional. The essentials: as §1
In assay [4] the test system is Fusarium oxysporum. In words: Antimicrobial activity Fusarium oxysporum at 0.15 mg/mL after 72 hrs by agar diffusion technique.
In assay [5] the test system is Fusarium oxysporum. The assay can be described thus: Antimicrobial activity Fusarium oxysporum at 25 ug/mL after 72 hrs by agar diffusion technique.
The subject of assay [6] is Bacillus thuringiensis. In words: Antimicrobial activity Bacillus thuringiensis at 25 ug/mL after 24 hrs by agar diffusion technique. Type of assay: functional.
For assay [7], the system named is Klebsiella pneumoniae. The assay can be described thus: Antimicrobial activity Klebsiella pneumoniae at 25 ug/mL after 24 hrs by agar diffusion technique. Type of assay: functional.
Assay [8] concerns Botrytis fabae. In words: Antimicrobial activity Botrytis fabae at 25 ug/mL after 72 hrs by agar diffusion technique.

Consider `Cc1cc(C)n(-c2c(C)n(C)n(-c3ccccc3)c2=O)c(=O)c1C#N`, for which the zone of inhibition at 150 µg/mL in the assay with Botrytis fabae [1] was 12 mm; with Bacillus thuringiensis [2], 10 mm; in the assay on Klebsiella pneumoniae [3], 13 mm; in the assay with Fusarium oxysporum [4], 12 mm.
On to `Cc1cc(C)c2c(n1)[nH]n1c(=N)c(C(=O)Nc3c(C)n(C)n(-c4ccccc4)c3=O)nnc21`, for which the zone of inhibition at 150 µg/mL in the assay with Botrytis fabae [1] was found to be 13 mm; in the assay on Bacillus thuringiensis [2], 13 mm; in the assay with Klebsiella pneumoniae [3], 14 mm; in the assay with Fusarium oxysporum [4], 14 mm.
As to `Cc1c(NC(=O)c2sc(=S)n(-c3ccccc3)c2N)c(=O)n(-c2ccccc2)n1C`, the zone of inhibition at 150 µg/mL in the assay on Botrytis fabae [1] amounted to 13 mm; in the assay with Bacillus thuringiensis [2], 12 mm; in the assay on Klebsiella pneumoniae [3], 12 mm; in the assay with Fusarium oxysporum [4], 13 mm.
Take `Cc1c(NC(=O)c2c(Nc3ccccc3)n[nH]c2N)c(=O)n(-c2ccccc2)n1C`: the zone of inhibition at 150 µg/mL in the assay on Botrytis fabae [1] came out at 16 mm; in the assay on Bacillus thuringiensis [2] it was 15 mm; in the assay on Klebsiella pneumoniae [3] it was 12 mm; in the assay with Fusarium oxysporum [4], 12 mm.
`Cc1cc(C)n2nc(Nc3ccccc3)c(C(=O)Nc3c(C)n(C)n(-c4ccccc4)c3=O)c2n1`: the zone of inhibition at 150 µg/mL with Botrytis fabae [1] turned out to be 24 mm; in the assay with Bacillus thuringiensis [2], 21 mm; in the assay with Klebsiella pneumoniae [3] it was 28 mm; in the assay on Fusarium oxysporum [4], 25 mm.
Taken in the same sequence, the figures for `Cc1c(NC(=O)CC#N)c(=O)n(-c2ccccc2)n1C` were 10 mm, 12 mm, 13 mm and 12 mm.
As to `Cc1c(NC(=O)c2c(Nc3ccccc3)n[nH]c2/N=C\N(C)C)c(=O)n(-c2ccccc2)n1C`, the zone of inhibition at 150 µg/mL in the assay on Botrytis fabae [1] stood at 25 mm; in the assay on Bacillus thuringiensis [2], 27 mm; in the assay on Klebsiella pneumoniae [3] it was 24 mm; in the assay with Fusarium oxysporum [4] it was 21 mm.
The matching figures for `Cc1cc(O)n2nc(Nc3ccccc3)c(C(=O)Nc3c(C)n(C)n(-c4ccccc4)c3=O)c2n1`: 27 mm, 20 mm, 24 mm and 25 mm.
Taken in the same sequence, the figures for `Cc1c(-n2nnc3[nH]nc(Nc4ccccc4)c3c2=O)c(=O)n(-c2ccccc2)n1C` were 26 mm, 22 mm, 22 mm and 22 mm.
Taken in the same sequence, the figures for `Cc1cc(C)c2c(N/N=C(\C#N)C(=O)Nc3c(C)n(C)n(-c4ccccc4)c3=O)n[nH]c2n1` were 16 mm, 16 mm, 19 mm and 16 mm.
Take `Cc1c(NC(=O)c2cc3ccccc3oc2=N)c(=O)n(-c2ccccc2)n1C`: the zone of inhibition at 150 µg/mL in the assay on Botrytis fabae [1] was 18 mm; in the assay on Bacillus thuringiensis [2] it was 24 mm; in the assay with Klebsiella pneumoniae [3], 22 mm; in the assay on Fusarium oxysporum [4], 18 mm.
Consider `Cc1c(-n2cnc3[nH]nc(Nc4ccccc4)c3c2=O)c(=O)n(-c2ccccc2)n1C`, for which the zone of inhibition at 150 µg/mL with Botrytis fabae [1] stood at 27 mm; with Bacillus thuringiensis [2] it was 28 mm; in the assay with Klebsiella pneumoniae [3] it was 29 mm; in the assay with Fusarium oxysporum [4], 25 mm.
In the case of `CC1(C)S[C@@H]2[C@H](NC(=O)[C@H](N)c3ccccc3)C(=O)N2[C@H]1C(=O)O` [AMPICILLIN], the zone of inhibition at 25 µg/mL in the assay on Fusarium oxysporum [5] was found to be 15 mm; with Bacillus thuringiensis [6] it was 18 mm; in the assay on Klebsiella pneumoniae [7], 19 mm; in the assay on Botrytis fabae [8], 17 mm.
As to `O=C(N[C@H](CO)[C@H](O)c1ccc([N+](=O)[O-])cc1)C(Cl)Cl` [CHLORAMPHENICOL], the zone of inhibition at 25 µg/mL with Fusarium oxysporum [5] came to 15 mm; in the assay on Bacillus thuringiensis [6], 23 mm; in the assay with Klebsiella pneumoniae [7], 20 mm; in the assay with Botrytis fabae [8] it was 16 mm.
As for `OC(Cn1cncn1)(Cn1cncn1)c1ccc(F)cc1F` [FLUCONAZOLE], the zone of inhibition at 25 µg/mL with Fusarium oxysporum [5] was determined as 16 mm; in the assay on Botrytis fabae [8], 22 mm.
